From ChEMBL document CHEMBL1123309, “Esters and lactones of phenolic amino carboxylic acids: prodrugs for iron chelation” (J Med Chem, 1986)

Key:
Mus musculus [1] = test: BDF1 male mice were administered with 129 mg/kg intraperitoneally and percent change in iron levels was determined in Spleen; type: functional; settings: route intraperitoneal
Method in brief: (§1)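 Male BDF1 mice made iron-overloaded by transfusion of washed, heat-treated (50 °C, 30 min) canine red cells. Dosing began 2 days after the last transfusion, once daily for 7 days, in distilled water or 2% Polysorbate 80 suspension. Daily group urine was collected. Pooled feces were digested in 1 N HCl (90 °C, 30 min). Liver and spleen were homogenized in saline. Iron was measured by atomic absorption and expressed as % change vs transfused controls.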

Mus musculus [2] = test: BDF1 male mice were administered with 129 mg/kg intraperitoneally and number of survivors was determined out 10 tested; type: functional; settings: route intraperitoneal
Method in brief: (§2)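 Male BDF1 mice were iron-loaded by transfusion of canine red cells. The cells were heparinised, washed twice in isotonic saline and heated at 50 °C for 30 min. Dosing started two days after the last transfusion, once daily for 7 consecutive days. Compounds were given in distilled water or as a fine aqueous suspension with Polysorbate 80 (2% final). Toxic signs were recorded daily and survivors counted per group.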

Mus musculus [3] = test: BDF1 male mice were administered with 129 mg/kg intraperitoneally and percent change in iron levels was determined in Urine; type: functional; settings: route intraperitoneal; method in brief: as §1
Mus musculus [4] = test: BDF1 male mice were administered with 129 mg/kg intraperitoneally and percent change in iron levels was determined in Liver; type: functional; settings: route intraperitoneal; method in brief: as §1
Mus musculus [5] = test: BDF1 male mice were administered with 129 mg/kg intraperitoneally and percent change in iron levels was determined in Feces; type: functional; settings: route intraperitoneal; method in brief: as §1
[6] = Compound was evaluated for lethal dose after intraperitoneal administration using iron overload rat model; type: toxicity, organism-based; settings: in vivo, ip
Rattus norvegicus [7] = test: Percent change in iron levels was determined in urine using iron overload rat model where the route of administration is Peroral; type: ADME, organism-based; settings: in vivo, po
Rattus norvegicus [8] = test: Percent change in iron levels was determined in feces using iron overload rat model where the route of administration is Intraperitoneal; type: ADME, organism-based; settings: in vivo, ip
Mus musculus [9] = test: BDF1 male mice were administered with 300 mg/kg intraperitoneally and percent change in iron levels was determined in Feces; type: functional; settings: route intraperitoneal
Method in brief: (§3)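 Male BDF1 mice were hypertransfused with washed, heat-treated (50 °C, 30 min) canine red cells. Starting 2 days after the last transfusion, they received one ip injection daily for 7 days, in distilled water or an aqueous suspension with Polysorbate 80 (2% final). Group urine was collected every 24 h. Feces were digested in 1 N HCl (90 °C, 30 min, triplicate). Liver and spleen were homogenized. Iron was measured by atomic absorption and reported as % change vs transfused controls.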

Mus musculus [10] = test: BDF1 male mice were administered with 300 mg/kg intraperitoneally and percent change in iron levels was determined in liver; type: functional; settings: route intraperitoneal; method in brief: as §3
Mus musculus [11] = test: BDF1 male mice were administered with 300 mg/kg intraperitoneally and percent change in iron levels was determined in Spleen; type: functional; settings: route intraperitoneal; method in brief: as §3
Rattus norvegicus [12] = test: Percent change in iron levels was determined in urine using iron overload rat model where the route of administration is Intraperitoneal; type: ADME, organism-based; settings: in vivo, ip
Mus musculus [13] = test: BDF1 male mice were administered with 300 mg/kg intraperitoneally and percent change in iron levels was determined in Urine; type: functional; settings: route intraperitoneal; method in brief: as §3
Rattus norvegicus [14] = test: Percent change in iron levels was determined in feces using iron overload rat model where the route of administration is Peroral; type: ADME, organism-based; settings: in vivo, po
Mus musculus [15] = test: BDF1 male mice were administered with 300 mg/kg intraperitoneally and number of survivors was determined out of 10 tested; type: functional; settings: route intraperitoneal; method in brief: as §2
Mus musculus [16] = test: BDF1 male mice were administered with 200 mg/kg intraperitoneally and number of survivors was determined out of 10 tested; type: functional; settings: route intraperitoneal; method in brief: as §2
Mus musculus [17] = test: BDF1 male mice were administered with 200 mg/kg intraperitoneally and percent change in iron levels was determined in Urine; type: functional; settings: route intraperitoneal; method in brief: as §1
Mus musculus [18] = test: BDF1 male mice were administered with 200 mg/kg intraperitoneally and percent change in iron levels was determined in Spleen; type: functional; settings: route intraperitoneal; method in brief: as §1
Mus musculus [19] = test: BDF1 male mice were administered with 100 mg/kg intraperitoneally and percent change in iron levels was determined in Urine; type: functional; settings: route intraperitoneal; method in brief: as §1
Mus musculus [20] = test: BDF1 male mice were administered with 200 mg/kg intraperitoneally and percent change in iron levels was determined in liver; type: functional; settings: route intraperitoneal; method in brief: as §1
Mus musculus [21] = test: BDF1 male mice were administered with 100 mg/kg intraperitoneally and percent change in iron levels was determined in Liver; type: functional; settings: route intraperitoneal; method in brief: as §1
Mus musculus [22] = test: BDF1 male mice were administered with 200 mg/kg intraperitoneally and percent change in iron levels was determined in Feces; type: functional; settings: route intraperitoneal; method in brief: as §1
Mus musculus [23] = test: BDF1 male mice were administered with 100 mg/kg intraperitoneally and number of survivors was determined out of 10 tested; type: functional; settings: route intraperitoneal; method in brief: as §2
Mus musculus [24] = test: BDF1 male mice were administered with 100 mg/kg intraperitoneally and percent change in iron levels was determined in Spleen; type: functional; settings: route intraperitoneal; method in brief: as §1
Mus musculus [25] = test: BDF1 male mice were administered with 100 mg/kg intraperitoneally and percent change in iron levels was determined in Feces; type: functional; settings: route intraperitoneal; method in brief: as §1

Q: Which results are given for `O=C([O-])CN(CCN(CC(=O)[O-])c1ccccc1O)c1ccccc1O.[Li+].[Li+]`?
A: Iron change (Mus musculus [1]): -7%; No. of survivors (Mus musculus [2]): 9; Iron change (Mus musculus [3]): 28%; Iron change (Mus musculus [4]): -49%; Iron change (Mus musculus [5]): -38%

Q: Which LD50 [6] does the source give for `O=C(O)CN(Cc1ccccc1O)CC(O)CN(CC(=O)O)Cc1ccccc1O` here?
A: Its LD50 is no less than 800 mg/kg.

Q: And the Iron change (Rattus norvegicus [7])?
A: Its Iron change is 30%.

Q: What about the Iron change (Rattus norvegicus [8]) of the same molecule?
A: Its Iron change is 255%.

Q: What about the Iron change (Mus musculus [9]) of the same molecule?
A: Its Iron change is -32%.

Q: What about the Iron change (Mus musculus [10]) of the same molecule?
A: The Iron change was -50%.

Q: And the Iron change (Mus musculus [11])?
A: Its Iron change is 6%.

Q: What about the Iron change (Rattus norvegicus [12]) of the same molecule?
A: The Iron change was 118%.

Q: What about the Iron change (Mus musculus [13]) of the same molecule?
A: The Iron change was 127%.

Q: And the Iron change (Rattus norvegicus [14])?
A: Its Iron change is 20%.

Q: What about the No. of survivors (Mus musculus [15]) of the same molecule?
A: Its No. of survivors is 10.

Q: Which No. of survivors (Mus musculus [16]) does the source give for `O=C([O-])CN(CCN(CC(=O)[O-])c1ccccc1O)c1ccccc1O.[Na+].[Na+]` here?
A: The No. of survivors was 5.

Q: And the Iron change (Mus musculus [17])?
A: The Iron change was 143%.

Q: What about the Iron change (Mus musculus [18]) of the same molecule?
A: The Iron change was 22%.

Q: What about the Iron change (Mus musculus [19]) of the same molecule?
A: Its Iron change is 106%.

Q: What about the Iron change (Mus musculus [20]) of the same molecule?
A: Its Iron change is -22%.

Q: And the Iron change (Mus musculus [21])?
A: Its Iron change is -22%.

Q: And the Iron change (Mus musculus [22])?
A: Its Iron change is -15%.

Q: And the No. of survivors (Mus musculus [23])?
A: Its No. of survivors is 10.

Q: And the Iron change (Mus musculus [24])?
A: The Iron change was 7%.

Q: What about the Iron change (Mus musculus [25]) of the same molecule?
A: The Iron change was 3%.
